# Assay results from different studies.
# Lines come from different studies, so protocols differ.
# Cell line: OVCAR-8
# Observed: cell growth or viability
SMILES,method,tested at,time,quantity,value
S=C([S][Au-][P+](CCCCCC[P+]([Au-][S]C(=S)n1cccn1)(c1ccccc1)c1ccccc1)(c1ccccc1)c1ccccc1)n1cccn1,,,,GI50,696 nM
O=C1Nc2ccccc2C1=NNc1nnc2n1N=C(c1ccccc1)CS2,SRB,10 µM,,inhibition,41%
COc1ccc(-c2ccc(-c3ccc(C(=N)N)nc3)s2)cc1Cl,SRB,,,GI50,2600 nM
Cc1cc(C)n(C(=S)[S][Au][PH](CCCCCC[PH]([Au][S]C(=S)n2nc(C)cc2C)(c2ccccc2)c2ccccc2)(c2ccccc2)c2ccccc2)n1,,,,GI50,597 nM
COc1ccc(C(=O)/C=C/c2cccc(Cl)c2Cl)cc1S(N)(=O)=O,SRB,10 µM,,inhibition,164%
COc1cccc(Oc2ccccc2NC(=O)CNC(=O)c2cccc3ccccc23)c1,SRB,,48 h,GI50,692 nM
COc1cc(-c2ccc(-c3ccc(C(=N)N)nc3)s2)cc(OC)c1OC,SRB,,,GI50,2300 nM
COc1ccc(C(=O)/C=C/c2cccc(Cl)c2)cc1S(N)(=O)=O,SRB,,48 h,GI50,2800 nM
